Data on three molecules can be found in paper PMC2760637 (Journal of molecular recognition : JMR, 2009).

Assay [1] addresses complement C3 (Homo sapiens) (UniProt P01024). As to the kind of experiment: ITC. Particulars: cited from earlier work.
In assay [2] the test system is classical pathway of complement activation. As to the kind of experiment: Complement inhibition assay. The class given is biochemical. In outline:
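Classical-pathway activation was triggered by antigen–antibody complexes formed on the ELISA plate: an albumin-coated plate bound by a polyclonal anti-ovalbumin antibody. C3b deposited in the presence of the test peptide was detected by ELISA. Percent inhibition was plotted against peptide concentration and fitted to a logistic dose-response function to derive IC50.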

In assay [3] the target is complement C3 (Homo sapiens), P01024. Nature of the assay: ITC. To be noted: Y4 is O-methyl-Tyr, N-acetyl, C-amide, disulfide C2-C12.

*1 amine or outer side, *2 acyl side, *3 side chain or, on linkers, in order; H or OH if unused. Bridges are numbered along the chain shown (N, C = ends). [ ]: non-standard residue; d: D form. Tyr(OMe) = O-methyl-tyrosine, COc1ccc(C[C@H](N[*:1])C(=O)[*:2])cc1

Consider compstatin 4(5MeW), for which the Kd in assay [1] was 120 nM. Regarding “Ac-ICV(1MeW)QisoDWGAHRCT [4(1MeW)6(isoD)]”, the “inhibitory activity (in words)” value is reported as “lacked inhibitory activity” in assay [2] (listed as 4(1MeW)6isoD) and “complete loss of activity” in assay [2] (listed as 6isoD).

B1: compstatin 4MeY (peptide)
chain: Ac-ICV[Tyr(OMe)]QDWGAHRCT-NH2
modifications: disulfide 2-12
SMILES: CC[C@H](C)[C@H](NC(C)=O)C(=O)N[C@H]1CSSC[C@@H](C(=O)N[C@H](C(N)=O)[C@@H](C)O)NC(=O)[C@H](CCCNC(=N)N)NC(=O)[C@H](Cc2c[nH]cn2)NC(=O)[C@H](C)NC(=O)CNC(=O)[C@H](Cc2c[nH]c3ccccc23)NC(=O)[C@H](CC(=O)O)NC(=O)[C@H](CCC(N)=O)NC(=O)[C@H](Cc2ccc(OC)cc2)NC(=O)[C@H](C(C)C)NC1=O
For B1, the dissociation constant Kd in assay [3] was determined as 115 nM.
